Data reported in ChEMBL document CHEMBL4017509, “A Dual Modulator of Farnesoid X Receptor and Soluble Epoxide Hydrolase To Counter Nonalcoholic Steatohepatitis” (J Med Chem, 2017).
Active and inactive are the calls of the source. No cut-off for these calls is given here.

Tests used:
[1] = molecular target: T1, Bile acid receptor (Homo sapiens, UniProt Q96RI1); experiment: Transactivation of FXR in human HepG2 cells assessed as CYP7A1 mRNA expression at 3 uM after 8 to 16 hrs by SYBR green based qRT-PCR analysis relative to DMSO control; type: ADME, cell-based
T1 sequence (Q96RI1 whole entry): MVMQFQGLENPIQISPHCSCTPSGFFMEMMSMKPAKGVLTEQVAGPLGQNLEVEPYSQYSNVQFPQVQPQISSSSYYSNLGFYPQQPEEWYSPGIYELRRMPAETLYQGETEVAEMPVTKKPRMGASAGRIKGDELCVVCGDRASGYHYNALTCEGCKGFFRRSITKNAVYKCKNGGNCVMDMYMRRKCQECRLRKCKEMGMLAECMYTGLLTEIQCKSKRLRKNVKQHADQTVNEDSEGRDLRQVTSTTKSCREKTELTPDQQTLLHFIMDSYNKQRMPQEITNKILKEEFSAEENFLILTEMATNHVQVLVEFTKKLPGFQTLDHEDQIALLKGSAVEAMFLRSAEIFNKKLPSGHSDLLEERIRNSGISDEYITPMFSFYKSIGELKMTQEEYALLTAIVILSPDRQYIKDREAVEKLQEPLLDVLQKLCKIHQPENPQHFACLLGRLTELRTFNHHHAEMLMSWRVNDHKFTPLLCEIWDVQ
In short: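 HepG2 cells treated 8 or 16 h with compound or 0.1% DMSO, washed in cold PBS, RNA extracted; SYBR Green qRT-PCR in duplicate, ≥4 independent experiments (n = 3 for CD36/FAM3A). ΔΔCt method with GAPDH reference; expression as % of vehicle (100%). Pioglitazone 1 μM used as positive control for the PPARγ genes.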

[2] = molecular target: T2, Bile acid receptor (Homo sapiens) (UniProt Q96RI1); experiment: Transactivation of FXR in human HepG2 cells assessed as FGF19 mRNA expression at 1 uM after 8 to 16 hrs by SYBR green based qRT-PCR analysis relative to DMSO control; type: cell-based
T2 sequence (whole entry): T1 sequence (Q96RI1 whole entry)
In short: (§1)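 HepG2 cells incubated with test compound (0.1 and 1 μM) or 0.1% DMSO for 8 or 16 h, washed in cold PBS, RNA extracted; target mRNA by SYBR Green qRT-PCR, duplicate samples, ≥4 independent experiments; comparative ΔΔCt with GAPDH reference, vehicle set as 100%.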

[3] = molecular target: T3, Bifunctional epoxide hydrolase 2 (Homo sapiens) (UniProt P34913); experiment: Inhibition of sEH in primary human monocytes-derived macrophages assessed as reduction in LPS-stimulated IL-12p70 release at 1 uM after 16 hrs by cytometric bead array method; type: cell-based
T3 sequence (whole entry): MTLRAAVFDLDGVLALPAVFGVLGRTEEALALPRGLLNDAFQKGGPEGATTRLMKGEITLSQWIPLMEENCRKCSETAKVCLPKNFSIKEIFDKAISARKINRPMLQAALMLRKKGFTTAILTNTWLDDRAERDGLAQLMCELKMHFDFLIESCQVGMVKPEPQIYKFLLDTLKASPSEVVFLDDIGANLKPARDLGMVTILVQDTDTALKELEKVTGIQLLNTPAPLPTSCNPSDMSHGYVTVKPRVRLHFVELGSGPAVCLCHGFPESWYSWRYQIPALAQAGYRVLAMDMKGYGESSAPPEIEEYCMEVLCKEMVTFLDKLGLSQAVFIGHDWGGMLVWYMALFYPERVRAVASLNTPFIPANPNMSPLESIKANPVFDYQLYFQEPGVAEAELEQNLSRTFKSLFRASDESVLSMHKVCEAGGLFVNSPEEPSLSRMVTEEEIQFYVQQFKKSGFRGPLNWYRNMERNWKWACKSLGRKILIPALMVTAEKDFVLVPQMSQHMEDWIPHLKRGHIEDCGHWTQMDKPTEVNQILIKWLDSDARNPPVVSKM
In short: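 Human blood monocytes isolated by dextran sedimentation/Nycoprep and adherence, differentiated to macrophages with GM-CSF 10 ng/mL for 7 days plus IFNγ 10 ng/mL for final 48 h; stimulated with LPS 100 ng/mL together with compound for 16 h; supernatant IL-12p70 measured by cytometric bead array on flow cytometer.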

[4] = molecular target: T2, Bile acid receptor (Homo sapiens); experiment: Transactivation of FXR in human HepG2 cells assessed as SREBP1c mRNA expression at 1 uM after 8 to 16 hrs by SYBR green based qRT-PCR analysis relative to DMSO control; type: cell-based; in short: as §1
[5] = molecular target: T2, Bile acid receptor (Homo sapiens); experiment: Transactivation of FXR in human HepG2 cells assessed as SHP mRNA expression at 1 uM after 8 to 16 hrs by SYBR green based qRT-PCR analysis relative to DMSO control; type: cell-based; in short: as §1
[6] = molecular target: T3, Bifunctional epoxide hydrolase 2 (Homo sapiens); experiment: Inhibition of sEH in human HuT-78 cells assessed as reduction in Pam3CSK4-stimulated TNFalpha release preincubated for 24 hrs followed by Pam3CSK4 addition measured after 18 hrs by ELISA; type: cell-based
In short: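 HuT-78 cells in RPMI 1640 with 10% heat-inactivated FCS, 2.0 × 10^6 cells/well, exposed to compound (0.1% DMSO) for 24 h; medium then replaced with fresh compound plus Pam3CSK4 20 ng/mL for 18 h; supernatant TNFα measured by ELISA (absorbance 450 nm); each concentration repeated independently at least three times.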

[7] = molecular target: T2, Bile acid receptor (Homo sapiens); experiment: Transactivation of FXR in human HepG2 cells assessed as BSEP mRNA expression at 1 uM after 8 to 16 hrs by SYBR green based qRT-PCR analysis relative to DMSO control; type: cell-based; in short: as §1
[8] = molecular target: T3, Bifunctional epoxide hydrolase 2 (Homo sapiens); experiment: Inhibition of sEH in human HepG2 cells assessed as NF-kappaB mRNA expression at 1 uM after 8 to 16 hrs by SYBR green based qRT-PCR analysis relative to DMSO control; type: cell-based
In short: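 HepG2 cells treated with compound or 0.1% DMSO vehicle; NF-κB mRNA quantified by SYBR Green qRT-PCR, comparative ΔΔCt with GAPDH reference; expressed as % of vehicle (100%).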

[9] = molecular target: T2, Bile acid receptor (Homo sapiens); experiment: Transactivation of human FXR expressed in human HeLa cells co-expressing BSEP at 50 uM after 24 hrs by dual-glo luciferase reporter gene assay relative to GW4064; type: cell-based
In short: (§2)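 HeLa cells in DMEM/10% FCS at 37 °C, 5% CO2; switched to 0.5% charcoal-stripped FCS before calcium phosphate co-transfection with pcDNA3-hFXR, pSG5-hRXR, BSEP promoter–firefly luciferase reporter and pRL-SV40 renilla. Compound in 0.1% DMSO, phenol red-free medium, 24 h.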

[10] = molecular target: T1, Bile acid receptor; experiment: Transactivation of human FXR expressed in human HeLa cells co-expressing BSEP after 24 hrs by dual-glo luciferase reporter gene assay; type: cell-based; in short: as §2
[11] = molecular target: T4, Bifunctional epoxide hydrolase 2 (Homo sapiens, UniProt P34913); experiment: Inhibition of recombinant human sEH using PHOME as substrate preincubated for 30 mins followed by substrate addition measured for 30 mins by fluorescence photometric method; conditions: read-out: IC50
T4 sequence (P34913 whole entry): T3 sequence (whole entry)
In short: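 Recombinant human sEH in Bis-Tris buffer pH 7, 0.1 mg/mL BSA, 0.01% Triton X-100 (final), preincubated 30 min at room temperature with compound (1% DMSO final). PHOME added at 50 μM final; 6-methoxynaphthaldehyde fluorescence read each minute for 30 min.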

[12] = Aqueous solubility of compound at 5 mg after 24 hrs by HPLC analysis; type: physicochemical
[13] = molecular target: T3, Bifunctional epoxide hydrolase 2 (Homo sapiens); experiment: Inhibition of sEH in human HepG2 cells assessed as NF-kappaB mRNA expression at 10 uM after 8 to 16 hrs by SYBR green based qRT-PCR analysis relative to DMSO control; type: cell-based
[14] = molecular target: T3, Bifunctional epoxide hydrolase 2 (Homo sapiens); experiment: Inhibition of sEH in primary human monocytes-derived macrophages assessed as reduction in LPS-stimulated IL-12p70 release at 10 uM after 16 hrs by cytometric bead array method; type: cell-based
In short: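 Blood monocytes isolated by dextran sedimentation and Nycoprep gradient, adherence-selected 1 h, differentiated with GM-CSF 10 ng/mL for 7 days plus IFNγ 10 ng/mL for last 48 h. Stimulated with LPS 100 ng/mL plus compound for 16 h; supernatant IL-10 and IL-12p70 measured by cytometric bead array flow cytometry.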

`CC(C)c1onc(-c2c(Cl)cccc2Cl)c1COc1ccc(/C=C/c2cccc(C(=O)O)c2)c(Cl)c1` showed an Activity [1] of 0.03%.
For `CC[C@H]1[C@@H](O)[C@@H]2[C@H](CC[C@]3(C)[C@@H]([C@H](C)CCC(=O)O)CC[C@@H]23)[C@@]2(C)CC[C@@H](O)C[C@@H]12`, the Activity [2] was 640%, the inhibition [3] was “Active” and the Activity [4] was 51%. The Activity [5] was 416%, the inhibition [6] was “inactive” and the Activity [7] was 970%. For the same compound, the inhibition [8] was 29%.
`CC(C)(C)c1ccc(C(=O)NCc2ccc(NC(=O)C(F)(F)F)cc2Cl)cc1` showed an Emax [9] of 21%, an EC50 [10] of 14 nM and an IC50 [11] of 8.9 nM. For the same compound, the solubility at 24 h [12] was < 0.1 µg/mL.
In the case of `O=C(Nc1ccc(I)cc1)NC1CCCCC1`, the inhibition [13] is reported as 22.9% and the inhibition [14] is reported as “Active”.
